# KCNK9 inh – human KCNK9 channel inhibition; HEK293 KCNK9, FluxOR thallium flux fluorescence; stronger effect = lower value; B-score at 10 µM; actives 1.2% (n = 310,000); AID 488922;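 active = ratio B-score over 3 SD below the library mean, with starting fluorescence within 5 SD of its mean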;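 note: negative B-score means less thallium flux so channel inhibition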
# KCNQ1 act – potentiates or activates the human KCNQ1 potassium channel; CHO-K1 KCNQ1, thallium flux FluxOR fluorescence; stronger effect = higher value; B-score at 10 µM; actives 0.35% (n = 310,000);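 active = fluorescence ratio B-score, a plate-corrected score, at least three library SD, with initial intensity B-score within 5 SD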
#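 Test system: CHO-K1 cells stably expressing KCNQ1 / Medium: assay buffer / Also added: depolarizing K+/Tl+ stimulus, K2SO4 and Tl2SO4 each 12.5 mM in 5x stock / Incubation: 90 min dye loading and 20 min compound exposure, both at room temperature / Signal: thallium influx via FluxOR fluorescence, kinetic imaging / Evaluation: B score of baseline-normalized fluorescence ratio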
# KCNQ1 inh – inhibitors of human KCNQ1 potassium channel. P51787. CHO-K1 KCNQ1, FluxOR thallium flux fluorescence; stronger effect = higher value. B-score at 10 µM. actives 1.3% (n = 310,000);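 active = compounds whose thallium flux B-score, printed positive for inhibition, exceeds three library SD while starting fluorescence stays within three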;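 note: channel opened by potassium depolarization with thallium stimulus after 20 min compound exposure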
# hERG rescue – compounds protecting human hERG from proarrhythmic drug block. activation (rescue from dofetilide block), less the hit threshold, % at 10 µM. actives 0.51% (n = 310,000). CHO-hERG, FluxOR thallium flux, dofetilide IC70 present. AID 1511;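 active = activation above the mean of controls blocked by dofetilide plus 5 SD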;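 note: thallium influx through hERG after potassium depolarization seen as dye fluorescence rise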
# Kir21 block – inhibitors of mouse Kir2.1 inward-rectifier potassium channel; AID 1672; B-score at 10 µM; actives 0.85% (n = 310,000); HEK293-Kir2.1, FluxOR thallium flux fluorescence; stronger effect = lower value;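 active = fluorescence ratio B-score at or below minus 3 SD of library scores, with starting-brightness B-score within 2 SD, cut at about -4.2 in these data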;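 note: channel flux triggered by added potassium and thallium sulfate stimulus; B-score of peak minus minimum fluorescence over baseline after thallium stimulus; more negative B-score means stronger Kir2.1 block with less thallium influx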
# Target sequence (P35561 whole entry, looked up): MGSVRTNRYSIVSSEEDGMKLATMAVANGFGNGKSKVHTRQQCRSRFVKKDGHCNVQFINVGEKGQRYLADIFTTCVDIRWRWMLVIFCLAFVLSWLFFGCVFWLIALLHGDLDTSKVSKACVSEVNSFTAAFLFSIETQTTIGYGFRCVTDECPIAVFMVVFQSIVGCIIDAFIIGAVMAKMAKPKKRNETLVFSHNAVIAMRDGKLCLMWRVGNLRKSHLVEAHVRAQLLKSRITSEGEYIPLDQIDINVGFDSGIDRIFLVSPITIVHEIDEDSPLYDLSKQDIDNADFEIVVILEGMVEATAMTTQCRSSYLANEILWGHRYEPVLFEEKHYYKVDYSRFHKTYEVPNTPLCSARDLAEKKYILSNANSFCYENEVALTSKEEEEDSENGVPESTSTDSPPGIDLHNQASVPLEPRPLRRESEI
# KCNK3 inh – human KCNK3 channel inhibition, primary screen; B-score at 10 µM; AID 602410; actives 0.84% (n = 340,000); CHO-KCNK3 thallium flux, FluxOR fluorescence; stronger effect = lower value; O14649;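 active = B-score under library mean minus 4 SD, starting fluorescence ratio at most library mean plus 5 SD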;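 note: more negative B-score means stronger inhibition of thallium flux through KCNK3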
# KCNK3 confirm – human KCNK3 channel inhibition, confirmation assay. actives 99% (n = 2,400). CHO-KCNK3 thallium flux, FluxOR fluorescence; 0% buffer, 100% carvedilol maximal block. ratio percent of control, % at 10 µM. shares compounds with KCNK3 inh;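 active = ratio percent of control, averaged over triplicates, above buffer control mean plus 5 SD, cut at about 64% in these data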;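 note: ratio is the fluorescence rise from min to max over baseline after thallium stimulus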
# KCNK3 noninduced – counter-screen for KCNK3 inhibitors: effect in non-induced cells; actives 40% (n = 2,400); thallium flux ratio (lower = more inhibition) at 10 µM; non-induced KCNK3 parental cells, FluxOR thallium flux; stronger effect = lower value; AID 651747; shares compounds with KCNK3 inh;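 active = thallium flux ratio, averaged over three wells, more than 5 SD below the buffer control mean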;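 note: host cells are CHO cells without KCNK3 induction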
# Numbers stand for hits; - = inactive; . = no result shown. Compounds with a hit are over-represented: about 3.7% of the library has one in this group of screens.
SMILES,KCNK9 inh,KCNQ1 act,KCNQ1 inh,hERG rescue,Kir21 block,KCNK3 inh,KCNK3 confirm,KCNK3 noninduced
O=[N+]([O-])c1ccccc1S(=O)(=O)c1ccccc1[N+](=O)[O-],-,-,-,-,-,-,.,.
CC(C)c1cccc(C2=CC(=O)C[C@H](c3ccc4c(c3)OCO4)C2)c1,.,.,.,.,.,-,.,.
COCCN(CCOC)S(=O)(=O)c1ccc(C(=O)Nc2ccc(S(=O)(=O)Nc3nccc(C)n3)cc2)cc1,-,-,-,-,-,-8.9,70,-
COc1ccccc1CN(C)C(=O)c1cc(-c2cccs2)nc2ccccc12,-,-,-,-,-,-13,119,0.14
COc1ccc(-c2oc3ccc(-c4cc(OC)c(OC)c(OC)c4)cc3c2C#Cc2ccsc2)cc1,-,-,-,-,-,-,.,.
CCCCc1ccc(NC(=O)CN2C(=O)C3CCCCC3C2=O)cc1 (stereo not drawn),-,-,-,-,-,-,.,.
Cc1ccc(NC(=S)N(C)C(c2ccccc2)c2ccccc2)cc1C,-,-,-,-,-,-9.05,133.7,0.122
NNC(=O)c1ccc(N2CCc3ccccc32)c([N+](=O)[O-])c1,-,-,-,-,-,-,.,.
Oc1c(Br)cc(/C=N/n2c(-c3ccccc3)n[nH]c2=S)c(Br)c1O,-,-,-,-,-,.,.,.
COc1ccc(-n2c(SCC(=O)Nc3ccc(C)cc3)nc(O)c(Cc3ccccc3)c2=O)cc1,-,-,-,-,-,-,.,.
COc1cc(Nc2nc3ccccc3nc2NS(=O)(=O)c2ccc([N+](=O)[O-])cc2)cc(OC)c1OC,-,-,10,-,-,-12,129,0.12
Cc1ccc(S(=O)(=O)Nc2ccccc2N=Cc2c(F)c(F)c(F)c(F)c2F)cc1,.,.,.,.,.,-12,114,0.15
COc1ccc(/C=N/NC(=O)c2cc(-c3ccccc3OC)nc3ccccc23)cc1COC(C)=O,-,-,-,-,-,-11,97,-
COCCn1c(=S)[nH]c2ncccc2c1=O,-,-,-,-,-,-,.,.
CCOC(=O)N1CCC(N2Cc3cccc(C(=O)NC(C)c4ccc5c(c4)OCCO5)c3C2=O)CC1 (stereo not drawn),-,-,-,-,-,-13,101,-
CCCCC(=O)Nc1cccc(-c2cn3ccccc3n2)c1,-,-,-,-,-,-8.7,121,0.13
CCOc1ccccc1CNC(c1ccccc1)c1ccccc1,-,-,-,-,-,-10,67,0.16
COc1ccccc1NC(=O)c1ccc(-c2nn(C)c(=O)c3ccccc23)cc1,-,-,-,-,-,-9.9,96,-
COc1ccc(OC)c(NC(=O)c2ccc(CSc3ncccn3)cc2)c1,-,-,-,-,-,-,.,.
COc1ccc2nc(-c3ccccc3)cc(C(=O)OCC(=O)NC3CC3)c2c1,.,.,.,.,.,-,.,.
CCOc1ccc(-c2cccc(NC(=O)c3ccc(Br)o3)c2)nn1,-,-,-,-,-,-11.7,98.0,-
CCOC(=O)c1cc(C#N)c(N2CCN(c3ccccn3)CC2)nc1-c1ccccc1,-,-,-,-,-,-9.4,99,-
O=C(NCCn1cc(SCc2ccccc2)c2ccccc21)c1ccccc1F,-,-,8,-,-,-15.5,124.3,0.146
CCc1ccc2c(c1)C1(NN=C(c3cccc4ccccc34)S1)C(=O)N2 (stereo not drawn),-,-,15,-,-,-12.6,148.7,0.132
CC(C)CN(C(=O)c1cccc(S(=O)(=O)N2CCN(c3ccc(F)cc3)CC2)c1)C1CCS(=O)(=O)C1 (stereo not drawn),-,-,-,-,-,-,.,.
SMILES,KCNK9 inh,KCNQ1 act,KCNQ1 inh,hERG rescue,Kir21 block,KCNK3 inh,KCNK3 confirm,KCNK3 noninduced
COc1ccc(OC)c(-c2csc(NC(=O)Cc3cccs3)n2)c1,-,-,-,-,-,-8.83,84.7,-
Cc1ccc(/C=[N+](\[O-])c2ccc(N(C)C)cc2)c2nsnc12,-,-,-,-,-,-,.,.
CCc1ccc(C(C)NC(=O)COC(=O)c2ccc(-n3cnnn3)cc2)cc1 (stereo not drawn),.,.,.,.,.,-,.,.
COc1ccc(C(C)(C)C)cc1NC(=O)CCc1c(C)noc1C,.,.,.,.,.,-,.,.
C=CCn1c(SCC(=O)N2CC(=O)Nc3ccccc32)nc2scc(-c3cccs3)c2c1=O,-7.43,-,-,-,-,-13,109.7,-
Cc1ccc(CSc2nc3c(c(N(C)C)n2)CCCC3)cc1,-,-,-,-,-,-8.89,139.0,0.115
O=S(=O)(c1ccc(F)cc1)N1CCN(CC(O)COCC2CCCO2)CC1 (stereo not drawn),.,.,.,.,.,-,.,.
CC(C)NC(=O)NC(=O)COC(=O)c1c2c(nc3ccccc13)CCC2,-,-,-,-,-,-,.,.
COc1ccc(-c2nc3ccccn3c2CN2CCN(c3ccccc3F)CC2)cc1,-,-,-,-,-,-8.8,106,0.16
Oc1cccc(Nc2nc(O)c(/C=C3\C=Nc4ccccc43)s2)c1,.,.,.,.,.,-15,148,0.083
Cc1cccc(NC(=O)COc2ccc(-c3nn(C)c(=O)c4ccccc34)cc2)c1,-,-,6,-,-,-12,100,-
CCN(C(=O)CN1C(=O)NC(c2ccccc2)(c2ccc(C)c(C)c2)C1=O)C1CCCCC1 (stereo not drawn),.,.,.,.,.,-,.,.
O=C(CN1C(=O)NC2(CCCC2)C1=O)OCCOc1ccc(Cl)cc1Cl,-,-,-,-,-,-,.,.
COc1cccc2cc(CC(=O)c3cc(C)ccc3C)c(=O)oc12,-,-,-,-,-,-9.62,82.0,-
CCOc1ccc(Br)cc1CC(=O)O,-,-,-,-,-,-,.,.
Cc1ccc(C)c(S(=O)(=O)N2CCN(C(=O)/C=C/c3ccco3)CC2)c1,.,.,.,.,.,-,.,.
C[C@@H]1CC[C@@]23COC(=O)C2=CCC[C@@H]3[C@@]1(C)CC/C(=C/CO)CO,.,.,.,.,.,-,.,.
COc1ccc(C2c3[nH]c4ccccc4c3CCN2C(=O)Cc2nonc2C)c(F)c1 (stereo not drawn),-,-,-,-,-,-,.,.
C=CCN(CC=C)c1ncnc2[nH]ncc12,.,.,.,.,.,-,.,.
COc1ccc(OC)c(-c2csc(NC(=O)C3=COCCO3)n2)c1,-,-,-,-,-,-9.1,91,-

# Assay outcomes (PubChem BioAssay)
